Data as given in publication PMC6733178 (ACS Omega, 2019).
≈ marks a conversion by molar mass, not a printed value.

How the values were obtained:
[1] = system: A. baumannii ATCC 747 (Ab47); experiment: MIC, broth microdilution with resazurin; format: cell-based, Acinetobacter baumannii
In short: (§1)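 CLSI broth microdilution. Strains were grown overnight at 35 °C on TSA or TSA with 5% sheep blood. Colonies were suspended in 0.9% saline to 0.5 McFarland, then diluted 1:100 in Mueller Hinton broth (about 1 × 10^6 CFU/mL). Test compound (2 mg/mL DMSO stock) was serially diluted 1:2 from 50 µg/mL final. Resazurin was added at 8 µg/mL final, and plates were incubated 35 °C for 20–24 h and read visually. MIC is the lowest concentration without the resazurin colour change. Each plate carried untreated, DMSO and antibiotic controls.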

[2] = system: A. baumannii ATCC BAA-1605 (Ab05); experiment: MIC, broth microdilution with resazurin; format: cell-based, Acinetobacter baumannii; details: NA = No Activity
In short: as §1

[3] = system: A. baumannii ATCC 19606 (Type Strain, AB06); experiment: MIC, broth microdilution with resazurin; format: cell-based, Acinetobacter baumannii
In short: as §1

[4] = system: S. aureus ATCC 33591 (Sa91); experiment: MIC, broth microdilution with resazurin; format: cell-based, Staphylococcus aureus; details: for MIC: Staphylococcus aureus, ATCC33591, read-out: MIC Values Sa91
In short: as §1

[5] = system: S. aureus ATCC 33592 (Sa92); experiment: MIC, broth microdilution with resazurin; format: cell-based, Staphylococcus aureus; details: for MIC: Staphylococcus aureus, ATCC33592, read-out: MIC Values Sa92
In short: as §1

[6] = system: S. aureus BAA-2312 (Sa12); experiment: MIC, broth microdilution with resazurin; format: cell-based, Staphylococcus aureus; details: for MIC: Staphylococcus aureus, BAA2312, read-out: MIC Values Sa12
In short: as §1

[7] = system: S. aureus ATCC 25923 (Sa); experiment: MIC, broth microdilution with resazurin; format: cell-based, Staphylococcus aureus; details: for MIC: Staphylococcus aureus, ATCC25923, read-out: MIC Values Sa
In short: as §1

[8] = system: B. subtilis ATCC 6623 (Bs); experiment: MIC, broth microdilution with resazurin; format: cell-based; details: NA = No Activity
[9] = system: S. aureus ATCC 700699 (Sa99); experiment: MIC, broth microdilution with resazurin; format: cell-based, Staphylococcus aureus; details: for MIC: Staphylococcus aureus, ATCC700699, read-out: MIC Values Sa99
In short: as §1

A. baumannii ATCC 19606 = experiment: SYTO-9/propidium iodide; format: cell-based, Acinetobacter baumannii; details: compared with positive control Colistin 6.25 μg/mL
[10] = system: tested Gram-positive strains (S. aureus incl. MRSA, S. epidermidis, B. subtilis); experiment: MIC summarised in the text over the tested Gram-positive strains; format: cell-based
[11] = system: S. epidermidis 700296 (Se); experiment: MIC, broth microdilution with resazurin; format: cell-based; details: for MIC: Staphylococcus epidermidis, read-out: MIC Values Se
[12] = system: human embryonic kidney (HEK293) cell line; experiment: In vitro cytotoxicity, resazurin viability; format: cell-based; details: HEK293, 24 h incubation
In short: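 HEK293 cells were counted and seeded at 4000 per well. Test compound was serially diluted from 50 µg/mL, added in triplicate, and incubated 24 h. Resazurin (5%) was then added, and plates were incubated 4 and 6 h before reading. Viability was read as fluorescence at 544 nm excitation and 590 nm emission.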

[13] = system: three strains of A. baumannii; experiment: MIC summarised in the text over the three A. baumannii strains; format: cell-based, Acinetobacter baumannii
In short: as §1

[14] = antibiotic-resistant strain, NA = No Activity

Q: Which results are given for Colistin [reference compound]?
A: MIC Ab47 ([1]; NA = No Activity): 1.56 µg/mL; MIC Ab05 [2]: 3.125 µg/mL; MIC Ab06 ([3]; NA = No Activity): 3.125 µg/mL

Q: “4-[4-[(2,2-Dibenzylhydrazino)methyl]-3-(3-fluorophenyl)pyrazol-1-yl]benzoic Acid [Compound 7]” was tested. Which “MIC Values Sa91” value [4, 14] did it give?
A: 6.25 µg/mL

Q: What about the “MIC Values Sa92” value [5, 14] of the same molecule?
A: 3.125 µg/mL

Q: What about the “MIC Values Sa12” value [6, 14] of the same molecule?
A: 6.25 µg/mL

Q: What about the “MIC Values Sa” value ([7]; antibiotic susceptible strain, NA = No Activity) of the same molecule?
A: 12.5 µg/mL

Q: And the “MIC Values Bs” value [8]?
A: 1.56 µg/mL

Q: What about the “MIC Values Sa99” value [9, 14] of the same molecule?
A: 3.125 µg/mL

Q: Which “membrane disruption ability (ratio of PI to SYTO-9 signals)” value (A. baumannii ATCC 19606) does the source give for CN1CCN(/N=C/c2cn(-c3ccc(C(=O)O)cc3)nc2-c2cccc(F)c2)CC1 [Compound 21, 4-[3-(3-Fluorophenyl)-4-[(E)-(4-methylpiperazin-1-yl)iminomethyl]pyrazol-1-yl]benzoic Acid] here?
A: better membrane disruption ability than the positive control

Q: What about the “activity against the tested strains (in words)” value [10] of the same molecule?
A: completely ceased the activity

Q: For O=C(O)c1ccc(-n2cc(/C=N/Nc3ccc(Cl)cc3Cl)c(-c3cccc(F)c3)n2)cc1 [Compound 12, 4-[4-[(E)-[(2,4-Dichlorophenyl)hydrazono]methyl]-3-(3-fluorophenyl)pyrazol-1-yl]benzoic Acid], which MIC [4] is on record?
A: 3.12 µg/mL (≈ 6.66 µM)

Q: And the MIC [5]?
A: 0.39 µg/mL (≈ 0.831 µM)

Q: And the MIC [6]?
A: 3.12 µg/mL (≈ 6.66 µM)

Q: What about the MIC [11] of the same molecule?
A: 3.12 µg/mL (≈ 6.66 µM)

Q: And the MIC [7]?
A: 3.12 µg/mL (≈ 6.66 µM)

Q: What about the IC50 [12] of the same molecule?
A: High IC50 values

Q: What about the MIC [9] of the same molecule?
A: 0.78 µg/mL (≈ 1.66 µM)

Q: O=C(O)c1ccc(-n2cc(/C=N/N(c3ccccc3)c3ccccc3)c(-c3cccc(F)c3)n2)cc1 [Compound 5, 4-[4-[(E)-(Diphenylhydrazono)methyl]-3-(3-fluorophenyl)pyrazol-1-yl]benzoic Acid] was tested. Which MIC [4] did it give?
A: 3.12 µg/mL (≈ 6.56 µM)

Q: What about the MIC [5] of the same molecule?
A: 0.78 µg/mL (≈ 1.64 µM)

Q: And the MIC [6]?
A: 3.12 µg/mL (≈ 6.56 µM)

Q: What about the MIC [11] of the same molecule?
A: 3.12 µg/mL (≈ 6.56 µM)

Q: And the MIC [7]?
A: 3.12 µg/mL (≈ 6.56 µM)

Q: And the IC50 [12]?
A: High IC50 values

Q: And the MIC [9]?
A: 1.56 µg/mL (≈ 3.27 µM)

Q: Which results are given for O=C(O)c1ccc(-n2cc(/C=N/N(c3ccccc3)c3ccccc3)c(-c3ccc(F)cc3)n2)cc1 [Compound 23, 4-[4-[(E)-(Diphenylhydrazono)methyl]-3-(4-fluorophenyl)pyrazol-1-yl]benzoic Acid]?
A: MIC [5]: 0.78 µg/mL (≈ 1.64 µM); MIC [6]: 3.12 µg/mL (≈ 6.56 µM); MIC Values Se ([11]; NA = No Activity): no activity; MIC [7]: 1.56 µg/mL (≈ 3.27 µM); IC50 [12]: High IC50 values; MIC Values Bs ([8]; Table 2): 1.56 µg/mL (≈ 3.27 µM); MIC [9]: 1.56 µg/mL (≈ 3.27 µM)

Q: Which results are given for O=C(O)c1ccc(-n2cc(/C=N/Nc3ccc(Br)cc3)c(-c3cccc(F)c3)n2)cc1 [Compound 10, 4-[4-[(E)-[(4-Bromophenyl)hydrazono]methyl]-3-(3-fluorophenyl)pyrazol-1-yl]benzoic Acid]?
A: MIC [4]: 12.5 µg/mL (≈ 26.1 µM); MIC [5]: 6.25 µg/mL (≈ 13 µM); MIC ([1]; Acinetobacter baumannii, ATCC747, read-out: MIC Ab47): 6.25 µg/mL (≈ 13 µM); MIC [6]: 12.5 µg/mL (≈ 26.1 µM); MIC [11]: 12.5 µg/mL (≈ 26.1 µM); activity against A. baumannii strains (in words) [13]: moderate activity; MIC [7]: 12.5 µg/mL (≈ 26.1 µM); MIC ([3]; Acinetobacter baumannii, ATCC19606, read-out: MIC Ab06): 3.12 µg/mL (≈ 6.52 µM); MIC [9]: 6.25 µg/mL (≈ 13 µM)

Q: What does the source list for CN(/N=C/c1cn(-c2ccc(C(=O)O)cc2)nc1-c1ccc(F)cc1)c1ccccc1 [Compound 22, 4-[3-(4-Fluorophenyl)-4-[(E)-[methyl(phenyl)hydrazono]methyl]pyrazol-1-yl]benzoic Acid]?
A: MIC [4]: 12.5 µg/mL (≈ 30.2 µM); MIC [5]: 6.25 µg/mL (≈ 15.1 µM); membrane disruption ability (ratio of PI to SYTO-9 signals) (A. baumannii ATCC 19606): better membrane disruption ability than the positive control; MIC [11]: 12.5 µg/mL (≈ 30.2 µM); MIC [7]: 12.5 µg/mL (≈ 30.2 µM); MIC [9]: 12.5 µg/mL (≈ 30.2 µM); activity against the tested strains (in words) [10]: moderate activity
